Screening data from PubChem.
In the library only some 1.1% were active in any assay of this set; here they are far more common.
S1P3 antagonist: S1P3 receptor antagonists, primary screen, cell-based; Sphingosine 1-phosphate receptor 3 (Homo sapiens), Q99500; CHO S1P3 NFAT-BLA reporter, FRET fluorescence, antagonist mode; inhibition, % at 4.98 µM; hit rate 0.27% among 170,000; AID 485, 2006;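 active = inhibition above the plate cutoff, the mean inhibition of test wells on that plate plus 3 SD, cut at about 28% in these data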;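 also: cells challenged with S1P at its EC80 of 0.8 µM; blue over green emission ratio from cleaved BLA substrate after 4 h stimulation; 0% = S1P-stimulated wells and 100% = unstimulated DMSO-only wells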
TNAP act hi DEA: TNAP activators at high phosphate acceptor level, primary screen, biochemical, luminescence, uHTS. AID 1136, 2008. purified TNAP, CDP-star luminescence, 1 M DEA, 30 min; stronger effect = higher value; 0 = EDTA background, 1 = DMSO-only activity. 200,000 tested, under 10 active. Alkaline phosphatase, tissue-nonspecific isozyme (Homo sapiens), P05186. activation factor at 20 µM;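 active = activation factor at least 2 at 20 µM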
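Dosing: 20 µM single point. System: human TNAP. Amount: TNAP 1/800 final. Incubation: 30 min, room temperature. Read-out: TNAP activation factor scaled between EDTA and DMSO control wells. Signal: luminescence from CDP-star hydrolysis. Medium: 1 M DEA, pH 9.8, Mg2+, Zn2+. Control set: EDTA negative control, DMSO positive control.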
S1P4 ag: S1P4 receptor agonists, primary screen, cell-based; Sphingosine 1-phosphate receptor 4 (Homo sapiens), O95977; S1P4-expressing cell line, agonist reporter assay; activation, % at 4.98 µM; hit rate 0.35% among 220,000; in the data active = activation above about 11%;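 also: 0% = DMSO vehicle and 100% = reference agonist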
S1P4 antagonist: S1P4 receptor antagonists, primary screen, cell-based | Sphingosine 1-phosphate receptor 4 (Homo sapiens), O95977 | S1P4-expressing cells, antagonist mode, reporter read-out | hit rate 0.26% among 220,000 | inhibition, % at 4.98 µM; in the data active = inhibition above about 29%;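 also: 0% = wells stimulated with agonist and 100% = vehicle wells without agonist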
TNAP inh hiacc: human TNAP enzyme inhibitors, primary screen, biochemical, luminescent, high phosphate acceptor level, uHTS | Alkaline phosphatase, tissue-nonspecific isozyme (Homo sapiens), P05186 | purified TNAP, CDP-star luminescence, 1 M DEA | inhibition, % at 20 µM | hit rate 0.03% among 200,000 | AID 1135, 2008;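 active = over 50% inhibition of tissue-nonspecific alkaline phosphatase at 20 µM in the single-dose screen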;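 also: plate controls were DMSO wells for no effect and EDTA-quenched wells as full inhibition for full effect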
TNAP inh noacc: human TNAP enzyme inhibitors, primary screen, biochemical, luminescent, no phosphate acceptor, uHTS; Alkaline phosphatase, tissue-nonspecific isozyme (Homo sapiens), P05186; purified TNAP, CDP-star luminescence, 30 min; inhibition, % at 20 µM; hit rate 0.26% among 200,000; AID 1012, 2008;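 active = tissue-nonspecific alkaline phosphatase inhibition above about 50% at 20 µM in the single-dose screen, limit read from the data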;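 also: 0% = DMSO negative control and 100% = EDTA positive control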
S1P4 ag conf: S1P4 receptor agonists, retest, confirmation, cell-based, high throughput; shares compounds with S1P4 ag; S1P4 agonist cell-based reporter assay; activation, % at 4.98 µM; hit rate 7% among 740; in the data active = activation above about 12%;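 also: 0% = vehicle and 100% = full reference agonist response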
S1P1 agonist: S1P1 receptor agonists, human, counter-screen for S1P4 agonist project, cell-based. shares compounds with S1P4 ag. S1P1 agonist cell-based assay, activation. activation, % at 4.98 µM. hit rate 4% among 740. AID 1563, 2009; in the data active = activation above about 21%;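 also: 0% = vehicle wells and 100% = reference agonist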
Target sequence (P21453 whole entry, looked up): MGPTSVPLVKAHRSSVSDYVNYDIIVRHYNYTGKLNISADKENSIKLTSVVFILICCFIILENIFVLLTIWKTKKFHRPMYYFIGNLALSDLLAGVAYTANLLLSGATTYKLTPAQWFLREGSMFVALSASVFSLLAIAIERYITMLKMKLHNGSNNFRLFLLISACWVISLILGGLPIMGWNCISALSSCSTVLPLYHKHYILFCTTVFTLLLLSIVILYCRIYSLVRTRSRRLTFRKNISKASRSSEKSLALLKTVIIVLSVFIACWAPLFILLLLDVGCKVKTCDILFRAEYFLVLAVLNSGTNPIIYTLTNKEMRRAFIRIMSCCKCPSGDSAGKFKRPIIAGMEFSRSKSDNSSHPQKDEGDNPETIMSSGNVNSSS
An asterisk follows results filed as active; / = no result shown.

SMILES | S1P3 antagonist | TNAP act hi DEA | S1P4 ag | S1P4 antagonist | TNAP inh hiacc | TNAP inh noacc | S1P4 ag conf | S1P1 agonist
Cc1cc(NCc2ccccn2)nc2ccccc12 | / | 1 | 2.6 | 2.8 | 2.1 | -25.9 | / | /
O=C(CO/N=C/c1ccccc1OC(F)F)NC1CCCCC1 | 1.2 | 1 | 0.2 | -26.2 | -2.8 | -2.1 | / | /
Cc1ccc(C)c(-n2cc(CN3CCCN(C=O)CC3)c(-c3ccccc3)n2)c1 | 2.3 | 1.1 | 1.1 | -6.4 | -5.8 | -5.7 | / | /
N/C(CCS(=O)(=O)c1ccc(Cl)cc1)=N\OC(=O)c1ccc(Cl)cc1 | -2.5 | / | 102.7* | 15.8 | / | / | -0.7 | -3.7
COC(=O)C1=C(C)N(C2CCCCC2)C(=O)/C1=C\c1cccs1 | -3.0 | 0.9 | 0.6 | 1.2 | 5.0 | 0.2 | / | /
COc1ccc(-c2nnc(SCc3nnc(-c4cccs4)o3)n2CC2CCCO2)cc1 (configuration not stated) | -11.6 | 1 | 57.1* | -10.8 | 3.0 | -1.5 | -0.8 | 5.5
C=C(C)C1Cc2nc(N)nc(C)c2C1 (configuration not stated) | -13.8 | 1 | -0.5 | -26.2 | -0.3 | -4.9 | / | /
CSc1nc(-c2ccc(Cl)cc2)nc(N)c1C#N | -3.1 | / | 0.5 | -6.0 | / | / | / | /
CSc1nc(N)c(C#N)c(-c2ccc(Cl)cc2)c1C#N | -6.0 | 1 | 11.2* | 19.9 | -3.0 | -4.4 | 9.2 | -7.8
O=C(NC(=S)Nc1cccc(NC(=O)c2ccccc2)c1)c1cccc([N+](=O)[O-])c1 | 6.9 | 1 | -0.1 | -10.7 | 3.5 | 3.4 | / | /
Cc1cc(C2=NNC(=NC3CC3)SC2)c(C)n1-c1c(C)n(C)n(-c2ccccc2)c1=O | 1.7 | 1 | 14.6* | -9.0 | -1.0 | -8.2 | -2.2 | -1.5
COc1cccc(Nc2nc(-c3sc(NC(=O)c4ccco4)nc3C)cs2)c1 | / | 1 | 28.6* | -7.2 | 0.2 | -4.8 | -2.9 | -4.2
Cc1cc(Oc2ccc(-c3nnc(-c4ccccc4)o3)cc2[N+](=O)[O-])ccc1Cl | 11.0 | 1 | 13.8* | -1.7 | -2.2 | -13.9 | -0.7 | 1.6
C=CCNC(=O)c1ccc(OC)cc1 | -16.1 | / | 14.7* | -1.7 | / | / | -1.0 | 3.7
Cc1ccccc1NC(=O)N1C2CCCC1CC(NC(=O)C1CC1)C2 (configuration not stated) | -26.4 | 1 | 5.6 | -10.4 | -2.7 | -6.7 | / | /
COCCNC(=S)N1CCc2cc(OC)c(OC)cc2C1COc1cc(C)cc(C)c1 (configuration not stated) | -14.4 | 1.1 | 17.8* | -0.1 | -5.5 | -15.2 | -2.2 | 0.8
C=CCNC(=O)c1ccc(N(C)S(=O)(=O)c2ccc(OC)cc2)cc1 | / | 1.1 | -3.0 | -29.4 | -5.4 | -12.7 | / | /
CCN1CCN(C(=O)N2CCOCC2)CC1 | -6.3 | 1.1 | -0.6 | -11.1 | -5.3 | -5.6 | / | /
Cc1ncc(C(=O)O)c(C(=O)O)c1N | 15.6 | / | 2.0 | 2.9 | / | / | / | /
Clc1ccc(C2CSc3c4ncnc-4ncn32)cc1 (configuration not stated) | -15.4 | / | 0.3 | 16.8 | / | / | / | /
CC(C)n1c(=NC(=O)c2ccco2)c(C#N)cc2c(=O)n3ccccc3cc21 | -33.4 | 1 | 11.8* | -30.3 | -0.1 | -13.0 | -0.1 | 8.8
O=c1cc(CCl)[nH]c2nc3ccccc3n12 | -3.1 | / | 0.0 | 3.2 | / | / | / | /
